The list is not random: actives were taken first. Their share in the collection is about 4%.
ABHD5 PLIN5 PPI – ABHD5-PLIN5 interaction inhibitors, primary screen, cell lysate, split luciferase complementation, luminescence; 360,000 tested, 0.78% active; Split G. princeps luciferase complementation, 4 h; Perilipin-5 (Homo sapiens) + 1-acylglycerol-3-phosphate O-acyltransferase ABHD5 (Homo …; inhibition, % at 4 µM;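 active = inhibition above the mean inhibition across every tested compound plus 3 SD, cut at about 22% in these data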
Granule exo inh – LAMP-1 surface exposure blockers, TALL-104 cells – cell-based, flow cytometry, MLPCN library, primary screen | 360,000 tested, 0.66% active | AID 651702, 2012 | inhibition, % at 10 µM | TALL-104 LAMP-1 surface exposure; cells stimulated with thapsigargin and PMA;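 active = inhibition above about 55%, limit read from the data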
Mdm2 MdmX PPI – inhibitors of human Mdm2-MdmX association, primary screen, cell-based, luminescence, split luciferase, SaOS-2, uHTS | SaOS-2 split-luciferase Mdm2/MdmX complementation | inhibition, % at 8 µM | 330,000 tested, 3% active;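 active = inhibition of at least 50% at 8 µM in the primary screen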
XBP1 UPR activ – activators of adaptive XBP1 UPR arm, primary screen, cell-based, CHO-XBP1 luciferase reporter, luminescence, uHTS. AID 463104, 2010. 330,000 tested, 0.33% active. activation, % at 20 µM. IRE1-XBP1 UPR activation; percent of tunicamycin response, DMSO as zero;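 active = versus positive control, 20 µM dose yields 30% or more activation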
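incubation = overnight seeding at 37 °C, 6 h compound treatment at 37 °C | assay system = CHO-XBP1 cells stably carrying IRE1-XBP1-driven luciferase reporter | input = 1000 cells per well | detection = luciferase luminescence | dosing = single point, 20 µM final compound, 1% DMSO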
UPR CHOP act – activators of apoptotic CHOP UPR arm, primary screen, cell-based, CHO-CHOP luciferase reporter, luminescence, uHTS; UPR activation; percent of tunicamycin response over DMSO baseline; activation, % at 10 µM; 330,000 tested, 0.34% active; AID 449763, 2010;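 active = at 10 µM dose, activation of 40% or more, normalized to positive control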
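Assay system: CHO-CHOP cells, stable luciferase reporter of PERK-eIF2a-CHOP signalling / Buffer or medium: F12 plus 10% serum / Compound dosing: one dose, 10 µM in 0.5% DMSO / Times: 6 h compound treatment, 37 °C / Technique: luciferase luminescence / Read-out: % reporter activation, DMSO baseline versus tunicamycin full activation / Benchmarks: tunicamycin and DMSO controls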
Mdm2-MdmX conf – Mdm2-MdmX complex disruptors, retested hits, confirmation, luminescence, single concentration; shares compounds with Mdm2 MdmX PPI; inhibition, % at 8 µM; Mdm2-MdmX binding, luminescent assay; 10,000 tested, 55% active; in the data active = inhibition above about 40%
ABHD5 PLIN5 conf – ABHD5-PLIN5 interaction inhibitors, confirmation, biochemical, luminescence; shares compounds with ABHD5 PLIN5 PPI; inhibition, % at 4 µM; 2,200 tested, 67% active; AID 651612, 2012; in the data active = inhibition above about 23%
HNF4 counter – HNF4 dimerization inhibitors, counter-screen for ABHD5-PLIN5 interaction inhibitor project, biochemical, split-luciferase complementation, luminescence; shares compounds with ABHD5 PLIN5 PPI; inhibition, % at 4 µM; 2,200 tested, 77% active; AID 651674, 2012;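 active = mean inhibition across replicate wells exceeding the computed hit threshold, cut at about 13% in these data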;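 note: light from luciferase halves that rejoin when HNF4 fusion proteins dimerize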
Target sequence (P41235 whole entry, looked up, the tested form may be a part): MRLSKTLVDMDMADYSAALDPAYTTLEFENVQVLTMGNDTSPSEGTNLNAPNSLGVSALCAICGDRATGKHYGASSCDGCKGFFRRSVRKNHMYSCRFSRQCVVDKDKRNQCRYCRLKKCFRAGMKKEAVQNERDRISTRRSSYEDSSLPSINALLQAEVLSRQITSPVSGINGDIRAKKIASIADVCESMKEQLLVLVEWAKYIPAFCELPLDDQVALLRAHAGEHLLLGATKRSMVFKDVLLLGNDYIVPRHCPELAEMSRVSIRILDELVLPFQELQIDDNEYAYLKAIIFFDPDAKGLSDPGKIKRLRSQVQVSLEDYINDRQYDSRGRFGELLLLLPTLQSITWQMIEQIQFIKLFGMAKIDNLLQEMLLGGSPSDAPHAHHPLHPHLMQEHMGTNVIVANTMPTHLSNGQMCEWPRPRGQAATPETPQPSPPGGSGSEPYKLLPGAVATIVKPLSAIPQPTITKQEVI
Granule exo CP1 – inhibitors of lytic granule exocytosis, confirmation, TALL-104 cells, flow cytometry, Cherry Pick01; shares compounds with Granule exo inh; LAMP-1 externalization; stimulated with PMA plus thapsigargin; inhibition, % at 10 µM; 1,500 tested, 11% active; AID 651954, 2012; in the data active = inhibition above about 60%
Numbers stand for hits; . = inactive; / = no result given.

SMILES	ABHD5 PLIN5 PPI	Granule exo inh	Mdm2 MdmX PPI	XBP1 UPR activ	UPR CHOP act	ABHD5 PLIN5 conf	HNF4 counter	others
Cc1ccccc1N1C(=O)C2C3C=CC(C2C1=O)N(C)C3=O (configuration not stated)	.	.	.	.	.	/	/
Cc1ccc(-c2csc3ncnc(OCC(=O)NC(=O)NCc4ccco4)c23)cc1	31	.	.	.	.	.	13
COc1ccc(CN=C2Nc3ccccc3CS2)cc1	37	.	.	.	.	.	.
Cc1cc(C)c2c(=O)n(CC(=O)N3CCC(N4CCCCC4)CC3)sc2n1	34	.	.	.	.	33	98
Cc1cccc(Oc2nc(-c3ccccn3)nc3ccccc23)c1	.	.	.	.	.	/	/
CCC(=O)c1ccc(OCC(O)CN(C)C2CCCCC2)cc1 (configuration not stated)	.	.	.	.	.	/	/
CCCC[C@@H]1CNCCN1CCc1cc(C(F)(F)F)cc(C(F)(F)F)c1	.	.	.	.	.	/	/
Cc1ccc(-c2nc(-c3ccccc3)no2)cc1	.	.	.	.	.	/	/
O=C1Cc2ccccc2Sc2c(OCCN3CCCCC3)cccc21	24.8	.	.	.	.	.	.
O=C(/C=C/c1ccccc1)/C=C/c1ccccc1	74	.	95	.	.	99	92	Mdm2-MdmX conf=.
CN(CC(O)COc1ccc(OCC(O)CN(C)C2CCCCC2)cc1)C1CCCCC1 (configuration not stated)	.	.	.	.	.	/	/
CCOC(=O)[C@@H]1C(c2c(OC)cc(OC)cc2OC)=NO[C@@H]1C(=O)OCC	.	.	.	.	.	/	/
O=C1Nc2ccccc2/C1=C/c1ccccc1Cl	27	.	.	.	.	40	26
CC(C)NC(=O)CC(=O)N/N=C/c1c(F)cccc1Cl	.	.	.	.	.	/	/
CCCN1C(=O)S/C(=C\c2ccc(N3CCOCC3)o2)C1=O	74	81	.	.	.	54	109
CC(C)(C)Nc1nc(Cl)nc(N(C#N)CN2C(=O)c3ccccc3S2(=O)=O)n1	33	.	.	.	.	30	24
Cn1c(C(=O)NC2CC2)cc2c(=O)n(C)c3ccccc3c21	.	.	.	.	.	/	/
O=C(C[C@H]1C[C@H](C(=O)N2CCOCC2)[C@@]2(CCC3CCCC3)c3[nH]c4cc(-c5ccco5)ccc4c3CCN2C1=O)NCc1cccc(C(F)(F)F)c1	23	.	.	.	.	.	.
O=C(NCc1ccccc1)c1cc(-c2cccc(O)c2)on1	.	.	.	.	.	/	/
CN1CCN(C(=S)c2cn(Cc3ccc(Br)cc3)c3ccccc23)CC1	27.6	.	.	.	.	.	.
S=C(NCCCN1CCOCC1)N1CCN(c2nc(-c3ccc(Cl)cc3)cs2)CC1	32.5	76.6	61.5	.	.	.	.	Mdm2-MdmX conf=.;Granule exo CP1=.
Cc1nn(CC(O)CN2c3ccccc3Sc3ccccc32)c(C)c1Br (configuration not stated)	.	.	.	.	.	/	/
COc1cc(C(CCN2CCCC(C)C2)c2c(OC)cc(OC)c3c(-c4ccccc4)cc(=O)oc23)cc(OC)c1OC (configuration not stated)	27	.	82	.	.	.	.	Mdm2-MdmX conf=.
CCOc1ccc(C(C)=O)cc1N1C(=O)C2C3C=CC(O3)C2C1=O (configuration not stated)	30	105	.	.	.	.	80
CC(C)c1ccc(C2C3=C(CC(C)(C)CC3=O)NC3=C2C(=O)c2ccccc23)cc1 (configuration not stated)	29	.	73	.	.	42	63	Mdm2-MdmX conf=.

High-throughput results (PubChem BioAssay)
